From ChEMBL document CHEMBL3351346, “Design, synthesis, structure-function relationship, bioconversion, and pharmacokinetic evaluation of ertapenem prodrugs” (J Med Chem, 2014)

Key:
[1] = Stability in rat plasma assessed as compound remaining at 50 uM at 37 degC after 60 mins by LC-MS/MS method; assay type: ADME, cell-free; conditions: read-out: Stability
How it was run: (§1)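 Prodrugs were incubated in rat or human plasma for 60 min. Disappearance of prodrug and concomitant appearance of ertapenem were followed by LC-MS/MS, and in selected cases monoesters from partial hydrolysis were also monitored. Ertapenem itself was incubated the same way as a control.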

[2] = Stability in pH 2.0 simulated gastric fluid assessed as compound degradation to beta-lactam ring open products at 1 uM after 60 mins by LC-MS/MS method; assay type: ADME; conditions: read-out: Drug degradation
How it was run: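 Incubation was in simulated gastric fluid (SGF, pH 2.0) for 60 min, with loss to the β-lactam ring-opened product measured by LC-MS/MS.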

[3] = Stability in human plasma assessed as compound remaining at 50 uM at 37 degC after 60 mins by LC-MS/MS method; assay type: ADME, cell-free; conditions: read-out: Stability; how it was run: as §1
[4] = Stability in pH 6.5 simulated gastrointestinal fluid assessed as compound remaining at 50 uM after 3 hrs by LC-MS/MS method; assay type: ADME; conditions: read-out: Stability
How it was run: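 Compounds at 50 μM were incubated in fasted-state simulated intestinal fluid (FaSSIF, pH 6.5) for over 3 h. Percent remaining was determined by LC-MS/MS.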

[5] = Stability in pH 7.4 phosphate buffer assessed as compound remaining at 50 uM after 3 hrs by LC-MS/MS method; assay type: physicochemical; conditions: read-out: Stability

| SMILES | remaining at 1 h, 50 µM [1] [%] | degraded at 1 h, 1 µM [2] [%] | remaining at 1 h, 50 µM [3] [%] | remaining at 3 h, 50 µM [4] [%] | remaining at 3 h, 50 µM [5] [%] |
| --- | --- | --- | --- | --- | --- |
| CCC(CC)C(=O)OCOC(=O)C1=C(S[C@@H]2CN[C@H](C(=O)Nc3cccc(C(=O)OCOC(=O)C(CC)CC)c3)C2)[C@H](C)[C@@H]2[C@@H]([C@@H](C)O)C(=O)N12 | 3 | > 25 | 83 | > 95 | > 95 |
| C[C@@H](O)[C@H]1C(=O)N2C(C(=O)OCOC(=O)C3CCCCC3)=C(S[C@@H]3CN[C@H](C(=O)Nc4cccc(C(=O)OCOC(=O)C5CCCCC5)c4)C3)[C@H](C)[C@H]12 | 10 | > 25 | 60 | > 95 | > 95 |
| CC(OC(=O)C1=C(S[C@@H]2CN[C@H](C(=O)Nc3cccc(C(=O)OC(C)OC(=O)C(C)(C)C)c3)C2)[C@H](C)[C@@H]2[C@@H]([C@@H](C)O)C(=O)N12)OC(=O)C(C)(C)C (stereo not given in full) | 2 | > 25 | 46 | > 95 | > 95 |
| C[C@@H](O)[C@H]1C(=O)N2C(C(=O)OCOC(=O)OC(C)(C)C)=C(S[C@@H]3CN[C@H](C(=O)Nc4cccc(C(=O)OCOC(=O)OC(C)(C)C)c4)C3)[C@H](C)[C@H]12 | 8 | > 25 | 67 | > 95 | > 95 |
| CC(C)OC(=O)OCOC(=O)C1=C(S[C@@H]2CN[C@H](C(=O)Nc3cccc(C(=O)OCOC(=O)OC(C)C)c3)C2)[C@H](C)[C@@H]2[C@@H]([C@@H](C)O)C(=O)N12 | 3 | > 25 | 28 | > 95 | > 95 |
| C[C@@H](O)[C@H]1C(=O)N2C(C(=O)OCOC(=O)OC3CCCCC3)=C(S[C@@H]3CN[C@H](C(=O)Nc4cccc(C(=O)OCOC(=O)OC5CCCCC5)c4)C3)[C@H](C)[C@H]12 | 10 | > 25 | 96 | > 95 | > 95 |
| C[C@@H](O)[C@H]1C(=O)N2C(C(=O)OCOC(=O)OC3CCCCC3)=C(S[C@@H]3CN[C@H](C(=O)Nc4cccc(C(=O)O)c4)C3)[C@H](C)[C@H]12 | 0 | > 25 | 46 | > 95 | > 95 |
| CCOC(=O)OCOC(=O)C1=C(S[C@@H]2CN[C@H](C(=O)Nc3cccc(C(=O)OCOC(=O)OCC)c3)C2)[C@H](C)[C@@H]2[C@@H]([C@@H](C)O)C(=O)N12 | 0 | > 25 | 1 | > 95 | > 95 |
| COC(=O)OCOC(=O)C1=C(S[C@@H]2CN[C@H](C(=O)Nc3cccc(C(=O)OCOC(=O)OC)c3)C2)[C@H](C)[C@@H]2[C@@H]([C@@H](C)O)C(=O)N12 | 0 | > 25 | 0 | > 95 | > 95 |
| CCCCCCCCCCCCCCCCOC(=O)C1=C(S[C@@H]2CN[C@H](C(=O)Nc3cccc(C(=O)OCCCCCCCCCCCCCCCC)c3)C2)[C@H](C)[C@@H]2[C@@H]([C@@H](C)O)C(=O)N12 | 89 | > 25 | 89 | > 95 | > 95 |
| CCOC(=O)C1=C(S[C@H]2C[C@@H](C(=O)Nc3cccc(C(=O)OCC)c3)N(Cc3oc(=O)oc3C)C2)[C@H](C)[C@@H]2[C@@H]([C@@H](C)O)C(=O)N12 | 0 | > 25 | 19 | > 95 | > 95 |
| C[C@@H](O)[C@H]1C(=O)N2C3=C(S[C@@H]4CN[C@@H](C4)C(=O)Nc4cccc(c4)C(=O)OCCCCOC3=O)[C@H](C)[C@H]12 | 0 | > 25 | 4 | > 95 | > 95 |

Other lines, results leading:

| remaining at 1 h, 50 µM [1] [%] | degraded at 1 h, 1 µM [2] [%] | remaining at 1 h, 50 µM [3] [%] | remaining at 3 h, 50 µM [4] [%] | remaining at 3 h, 50 µM [5] [%] | SMILES |
| --- | --- | --- | --- | --- | --- |
| 0 | > 25 | 45 | > 95 | > 95 | C[C@@H](O)[C@H]1C(=O)N2C(C(=O)OCOC(=O)C(C)(C)C)=C(S[C@@H]3CN[C@H](C(=O)Nc4cccc(C(=O)O)c4)C3)[C@H](C)[C@H]12 |
| 0 | > 25 | 53 | > 95 | > 95 | C[C@@H](O)[C@H]1C(=O)N2C(C(=O)O)=C(S[C@@H]3CN[C@H](C(=O)Nc4cccc(C(=O)OCOC(=O)C(C)(C)C)c4)C3)[C@H](C)[C@H]12 |
| 0 | > 25 | 82 | > 95 | > 95 | CCC(CC)C(=O)OCOC(=O)C1=C(S[C@@H]2CN[C@H](C(=O)Nc3cccc(C(=O)O)c3)C2)[C@H](C)[C@@H]2[C@@H]([C@@H](C)O)C(=O)N12 |
| 0 | > 25 | 26 | > 95 | > 95 | CC(C)C(=O)OCOC(=O)c1cccc(NC(=O)[C@@H]2C[C@H](SC3=C(C(=O)O)N4C(=O)[C@H]([C@@H](C)O)[C@H]4[C@H]3C)CN2)c1 |
| 0 | > 25 | 20 | > 95 | > 95 | C[C@@H](O)[C@H]1C(=O)N2C(C(=O)OCOC(=O)C3CCCCC3)=C(S[C@@H]3CN[C@H](C(=O)Nc4cccc(C(=O)O)c4)C3)[C@H](C)[C@H]12 |
| 0 | > 25 | 0 | > 95 | > 95 | CC(=O)OCOC(=O)C1=C(S[C@@H]2CN[C@H](C(=O)Nc3cccc(C(=O)OCOC(C)=O)c3)C2)[C@H](C)[C@@H]2[C@@H]([C@@H](C)O)C(=O)N12 |
| 0 | > 25 | 40 | > 95 | > 95 | C[C@@H](O)[C@H]1C(=O)N2C(C(=O)OCOC(=O)OC(C)(C)C)=C(S[C@@H]3CN[C@H](C(=O)Nc4cccc(C(=O)O)c4)C3)[C@H](C)[C@H]12 |
| 0 | > 25 | 62 | > 95 | > 95 | CC(C)OC(=O)OCOC(=O)C1=C(S[C@@H]2CN[C@H](C(=O)Nc3cccc(C(=O)O)c3)C2)[C@H](C)[C@@H]2[C@@H]([C@@H](C)O)C(=O)N12 |
| 0 | > 25 | 10 | > 95 | > 95 | CCOC(=O)OCOC(=O)C1=C(S[C@@H]2CN[C@H](C(=O)Nc3cccc(C(=O)O)c3)C2)[C@H](C)[C@@H]2[C@@H]([C@@H](C)O)C(=O)N12 |
| 0 | > 25 | 33 | > 95 | > 95 | COC(=O)OCOC(=O)C1=C(S[C@@H]2CN[C@H](C(=O)Nc3cccc(C(=O)O)c3)C2)[C@H](C)[C@@H]2[C@@H]([C@@H](C)O)C(=O)N12 |
| 0 | > 25 | 12 | > 95 | > 95 | Cc1oc(=O)oc1COC(=O)c1cccc(NC(=O)[C@@H]2C[C@H](SC3=C(C(=O)O)N4C(=O)[C@H]([C@@H](C)O)[C@H]4[C@H]3C)CN2)c1 |
| – | > 25 | – | > 95 | > 95 | CCOC(=O)C1=C(S[C@@H]2CN[C@H](C(=O)Nc3cccc(C(=O)O)c3)C2)[C@H](C)[C@@H]2[C@@H]([C@@H](C)O)C(=O)N12 |
| – | > 25 | – | > 95 | > 95 | CCOC(=O)c1cccc(NC(=O)[C@@H]2C[C@H](SC3=C(C(=O)O)N4C(=O)[C@H]([C@@H](C)O)[C@H]4[C@H]3C)CN2)c1 |
| – | > 25 | – | > 95 | > 95 | CC(C)OC(=O)C1=C(S[C@@H]2CN[C@H](C(=O)Nc3cccc(C(=O)O)c3)C2)[C@H](C)[C@@H]2[C@@H]([C@@H](C)O)C(=O)N12 |
| – | > 25 | – | > 95 | > 95 | CC(C)OC(=O)c1cccc(NC(=O)[C@@H]2C[C@H](SC3=C(C(=O)O)N4C(=O)[C@H]([C@@H](C)O)[C@H]4[C@H]3C)CN2)c1 |
| 7 | > 25 | 80 | > 95 | > 95 | C[C@@H](O)[C@H]1C(=O)N2C(C(=O)OCC(F)(F)F)=C(S[C@@H]3CN[C@H](C(=O)Nc4cccc(C(=O)O)c4)C3)[C@H](C)[C@H]12 |
| – | > 25 | – | > 95 | > 95 | C[C@@H](O)[C@H]1C(=O)N2C(C(=O)O)=C(S[C@@H]3CN[C@H](C(=O)Nc4cccc(C(=O)OCC(F)(F)F)c4)C3)[C@H](C)[C@H]12 |
